Measured values as given in ChEMBL document CHEMBL4038284, “Synthesis of novel quinoline-based 4,5-dihydro-1H-pyrazoles as potential anticancer, antifungal, antibacterial and antiprotozoal agents” (Eur J Med Chem, 2017).
In brackets after ≈: the same amount, converted by molar mass. Activity calls are given as the source filed them. The calls are words filed in the database; no cut-off is given here.

Columns and labels:
OVCAR-8 = test: Growth inhibition of human OVCAR8 cells at 10 uM incubated for 48 hrs by sulforhodamine B assay; type: functional, cell-based
Outline: (§1)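 NCI 60-line panel, single 10 μM dose. Cells were grown in RPMI-1640 with 5% FBS and 2 mM L-glutamine and pre-incubated 24 h before compound addition (DMSO stock). Exposure was 48 h at 37 °C, 5% CO2. Cells were fixed with cold TCA (10% final), stained with 0.4% SRB, bound dye dissolved in 10 mM Tris base, A515 read. Growth was taken relative to time-zero and untreated control plates.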

ACHN = test: Growth inhibition of human ACHN cells at 10 uM incubated for 48 hrs by sulforhodamine B assay; type: functional, cell-based
Outline: (§2)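 NCI 60-cell-line screen at a single 10 µM dose. Cells in RPMI-1640 with 5% FBS and 2 mM L-glutamine, pre-incubated 24 h, then treated for 48 h at 37 °C. TCA fixation, sulforhodamine B staining, absorbance at 515 nm. Percentage growth calculated against time-zero and untreated controls.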

DU-145 = test: Growth inhibition of human DU145 cells at 10 uM incubated for 48 hrs by sulforhodamine B assay; type: functional, cell-based; outline: as §2
CCRF-CEM = test: Growth inhibition of human CCRF-CEM cells at 10 uM incubated for 48 hrs by sulforhodamine B assay; type: functional, cell-based; outline: as §2
UO-31 = test: Growth inhibition of human UO31 cells at 10 uM incubated for 48 hrs by sulforhodamine B assay; type: functional, cell-based
Outline: (§3)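 NCI-60 single-dose screen at 10 µM for 48 h. Cells were grown in RPMI-1640 with 5% FBS and 2 mM L-glutamine and preincubated 24 h before compound. Time-zero plates were TCA-fixed at compound addition. After exposure, cells were TCA-fixed, stained with SRB and read at 515 nm. Percentage growth was calculated against time-zero and untreated-control absorbances.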

Candida albicans [1] = test: Growth inhibition of Candida albicans ATCC 10231 at 7.8 ug/ml incubated for 48 hrs under dark condition by broth microdilution method relative to control; type: functional; details: ATCC 10231, 48 h, read-out: GI
Outline: (§4)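 CLSI M27-A3 broth microdilution in RPMI-1640, DMSO ≤1%. Inoculum 1-5 × 10^3 CFU/mL. Incubated 48 h at 30 °C, dark. % inhibition = 100 − (OD405 test − sterility control)/(OD405 growth control − sterility control), with growth and sterility control wells. Triplicate.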

Trypanosoma cruzi = test: Antitrypanosomal activity against Trypanosoma cruzi Tulahuen intracellular amastigote harboring LacZ infected in human U937 cells after 72 hrs by CPRG/Nonidet reagent based spectrophotometric method; type: functional, cell-based; details: U-937, 72 h
Outline: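 U-937 cells at 2.5 × 10^5 cells/mL in RPMI-1640 with 10% serum and 0.1 µg/mL PMA were infected with β-galactosidase-transfected Tulahuen epimastigotes at 5 parasites per cell. Infected cells were exposed to 50, 12.5, 3.125 and 0.78 µg/mL for 72 h. CPRG (100 uM) and 0.1% Nonidet P-40 were added for 3 h, read at 570 nm. EC50 by Probit. Triplicate, at least two experiments; benznidazole as reference.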

Cryptococcus neoformans [2] = test: Growth inhibition of Cryptococcus neoformans ATCC 32264 at 3.4 ug/ml incubated for 48 hrs under dark condition by broth microdilution method relative to control; type: functional; details: ATCC 32264, 48 h, read-out: GI
NCI/ADR-RES = test: Growth inhibition of human NCI/ADR-RES cells at 10 uM incubated for 48 hrs by sulforhodamine B assay; type: functional, cell-based; outline: as §1
OVCAR-5 = test: Growth inhibition of human OVCAR5 cells at 10 uM incubated for 48 hrs by sulforhodamine B assay; type: functional, cell-based; outline: as §1
KM12 = test: Growth inhibition of human KM12 cells at 10 uM incubated for 48 hrs by sulforhodamine B assay; type: functional, cell-based; outline: as §1
NCI-H23 = test: Growth inhibition of human NCI-H23 cells at 10 uM incubated for 48 hrs by sulforhodamine B assay; type: functional, cell-based; outline: as §1
MCF7 = test: Growth inhibition of human MCF7 cells at 10 uM incubated for 48 hrs by sulforhodamine B assay; type: functional, cell-based; outline: as §1
Candida albicans [3] = test: Growth inhibition of Candida albicans ATCC 10231 at 15.62 ug/ml incubated for 48 hrs under dark condition by broth microdilution method relative to control; type: functional; details: ATCC 10231, 48 h, read-out: GI; outline: as §4
TK-10 = test: Growth inhibition of human TK10 cells at 10 uM incubated for 48 hrs by sulforhodamine B assay; type: functional, cell-based; outline: as §3
NCI-H322M = test: Growth inhibition of human NCI-H322M cells at 10 uM incubated for 48 hrs by sulforhodamine B assay; type: functional, cell-based; outline: as §1
SNB-75 = test: Growth inhibition of human SNB75 cells at 10 uM incubated for 48 hrs by sulforhodamine B assay; type: functional, cell-based; outline: as §3
MDA-MB-231 = test: Growth inhibition of human MDA-MB-231 cells at 10 uM incubated for 48 hrs by sulforhodamine B assay; type: functional, cell-based; outline: as §1
Staphylococcus aureus = test: Antibacterial activity against methicillin-resistant Staphylococcus aureus ATCC 43300 after 24 hrs by resazurin dye based microdilution assay; type: functional; details: ATCC 43300, 24 h
Outline: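 Broth microdilution in Mueller Hinton broth, inoculum 5 × 10^5 – 8 × 10^5. Compound stocks diluted in MHB with 5% DMSO and 0.1% Tween 80. Incubation 24 h at 35-37 °C. MIC is the lowest concentration with visible growth inhibition and/or by resazurin (1 mg/mL) read-out. Gentamicin as control. Run in duplicate, replicated at least three times.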

HCC 2998 = test: Growth inhibition of human HCC2998 cells at 10 uM incubated for 48 hrs by sulforhodamine B assay; type: functional, cell-based; outline: as §2
U-937 = test: Cytotoxicity against human U937 cells after 72 hrs by MTT assay; type: cell-based; details: u-937, 72 h
Outline: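 Exponentially growing U-937 at 1 × 10^5 cells/mL in RPMI-1640 with 10% FBS were exposed to 200, 50, 12.5 and 3.125 µg/mL for 72 h at 37 °C, 5% CO2. MTT for 3 h, stopped with isopropanol/SDS, formazan read at 570 nm, blank-corrected. LC50 by Probit from % viability against untreated cells. Triplicate, at least two independent experiments.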

Candida albicans [4] = test: Growth inhibition of Candida albicans ATCC 10231 at 3.4 ug/ml incubated for 48 hrs under dark condition by broth microdilution method relative to control; type: functional; details: ATCC 10231, 48 h, read-out: GI
A549 = test: Growth inhibition of human A549/ATCC cells at 10 uM incubated for 48 hrs by sulforhodamine B assay; type: functional, cell-based; outline: as §2
Cryptococcus neoformans [5] = test: Growth inhibition of Cryptococcus neoformans ATCC 32264 at 125 ug/ml incubated for 48 hrs under dark condition by broth microdilution method relative to control; type: functional; details: ATCC 32264, 48 h, read-out: GI; outline: as §4
Plasmodium falciparum = test: Antiplasmodial activity against chloroquine-sensitive Plasmodium falciparum 3D7 assessed as reduction in parasitic LDH activity after 48 hrs by Malstat reagent based […] method; type: functional; details: 3D7, 48 h
Outline: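 Unsynchronized P. falciparum 3D7 at 0.5% parasitemia and 1% hematocrit in RPMI with 3% Albumax II. Exposed to 100, 25, 6.25 and 1.56 µg/mL for 48 h at 37 °C under 90% N2/5% CO2/5% O2. After three freeze-thaw cycles, LDH measured with Malstat and NBT/PES, 1 h in the dark, read at 650 nm. IC50 by Probit; triplicate, ≥2 experiments.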

SMILES | growth inhibition (GI) (OVCAR-8) | growth inhibition (GI) (ACHN) | growth inhibition (GI) (DU-145) | growth inhibition (GI) (CCRF-CEM) | growth inhibition (GI) (UO-31) | inhibition of growth at 7.8 µg/mL (Candida albicans [1]) | EC50 (Trypanosoma cruzi) | inhibition of growth at 3.4 µg/mL (Cryptococcus neoformans [2]) | growth inhibition (GI) (NCI/ADR-RES) | growth inhibition (GI) (OVCAR-5) | growth inhibition (GI) (KM12) | growth inhibition (GI) (NCI-H23) | growth inhibition (GI) (MCF7) | inhibition of growth at 15.62 µg/mL (Candida albicans [3]) | growth inhibition (GI) (TK-10) | MIC (Staphylococcus aureus) | LC50 (U-937) | inhibition of growth at 3.4 µg/mL (Candida albicans [4]) | inhibition of growth at 125 µg/mL (Cryptococcus neoformans [5]) | EC50 (Plasmodium falciparum) | also measured
COc1ccc(C2=NN(c3ccccc3)C(c3cccc(Nc4ccnc5cc(Cl)ccc45)c3)C2)cc1 (centres undefined) | inactive | inactive | inactive | inactive | inactive | 7.57% | 86.8 µg/mL (≈ 172 µM) | 2.74% | inactive | inactive | inactive | inactive | inactive | 8.21% | inactive | > 1000 µg/mL | 28 µg/mL (≈ 55.4 µM) | 0.38% | 16.9% | 13.7 µg/mL (≈ 27 µM) | growth inhibition (GI) (NCI-H322M): inactive; growth inhibition (GI) (SNB-75): inactive; growth inhibition (GI) (MDA-MB-231): inactive; growth inhibition (GI) (HCC 2998): inactive; growth inhibition (GI) (A549): inactive
O=Cc1cccc(Nc2ccnc3cc(Cl)ccc23)c1 | – | – | – | – | – | 1.48% | 1.15 µg/mL (≈ 4.07 µM) | 5.03% | – | – | – | – | – | 10.8% | – | 500 µg/mL (≈ 1770 µM) | 0.6 µg/mL (≈ 2.12 µM) | 1.33% | 38.5% | 14.2 µg/mL (≈ 50.1 µM) | –
COc1ccc(C2=NN(C=O)C(c3cccc(Nc4ccnc5cc(Cl)ccc45)c3)C2)cc1 (centres undefined) | Active | Active | Active | Active | Active | 7.43% | > 0.15 µg/mL | 4.06% | Active | Active | Active | Active | Active | 12.9% | Active | > 1000 µg/mL | 0.3 µg/mL (≈ 0.657 µM) | 3.51% | 52.5% | 16.1 µg/mL (≈ 35.3 µM) | growth inhibition (GI) (NCI-H322M): Active; growth inhibition (GI) (SNB-75): Active; growth inhibition (GI) (MDA-MB-231): Active; growth inhibition (GI) (HCC 2998): Active; growth inhibition (GI) (A549): Active
